From ChEMBL document CHEMBL1833832, “The discovery of long-acting saligenin β₂ adrenergic receptor agonists incorporating a urea group” (Bioorg Med Chem, 2011)

Assays:
[1] = molecular target: Beta-2 adrenergic receptor (Homo sapiens, UniProt P07550); assay: Agonist activity at human beta2 receptor expressed in CHO cells assessed as cAMP accumulation; type: functional, cell-based
[2] = molecular target: Beta-1 adrenergic receptor (Homo sapiens, UniProt P08588); assay: Agonist activity at human beta1 receptor expressed in CHO cells assessed as cAMP accumulation; type: functional, cell-based
Beta-1 adrenergic receptor, sequence (P08588 whole entry): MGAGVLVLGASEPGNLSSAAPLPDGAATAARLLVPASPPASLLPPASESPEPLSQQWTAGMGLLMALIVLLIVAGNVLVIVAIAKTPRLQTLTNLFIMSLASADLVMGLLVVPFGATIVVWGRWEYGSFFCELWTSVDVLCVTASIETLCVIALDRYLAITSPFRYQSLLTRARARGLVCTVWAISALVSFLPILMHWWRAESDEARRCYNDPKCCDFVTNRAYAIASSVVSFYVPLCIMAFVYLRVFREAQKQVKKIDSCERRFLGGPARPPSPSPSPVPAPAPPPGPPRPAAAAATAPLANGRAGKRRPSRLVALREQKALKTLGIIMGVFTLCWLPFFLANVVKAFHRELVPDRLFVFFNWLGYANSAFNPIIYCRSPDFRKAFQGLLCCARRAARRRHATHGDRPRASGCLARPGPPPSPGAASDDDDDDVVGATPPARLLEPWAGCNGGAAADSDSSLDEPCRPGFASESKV

[3] = molecular target: Beta-3 adrenergic receptor (Homo sapiens, UniProt P13945); assay: Agonist activity at human beta3 receptor expressed in CHO cells assessed as cAMP accumulation; type: functional, cell-based
Beta-3 adrenergic receptor, sequence (P13945 whole entry): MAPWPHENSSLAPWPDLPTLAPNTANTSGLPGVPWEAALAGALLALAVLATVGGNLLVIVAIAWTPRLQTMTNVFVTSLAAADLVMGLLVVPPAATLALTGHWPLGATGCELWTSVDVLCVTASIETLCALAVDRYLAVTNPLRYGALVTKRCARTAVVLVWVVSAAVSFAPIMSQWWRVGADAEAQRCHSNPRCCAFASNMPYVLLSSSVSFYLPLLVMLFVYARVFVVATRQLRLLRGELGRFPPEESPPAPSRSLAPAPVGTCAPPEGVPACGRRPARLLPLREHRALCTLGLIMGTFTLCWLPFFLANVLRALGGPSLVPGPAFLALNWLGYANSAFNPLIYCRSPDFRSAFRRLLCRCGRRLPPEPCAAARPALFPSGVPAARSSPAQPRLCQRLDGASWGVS

[4] = tested on: Liver microsomes; assay: Metabolic stability in human liver microsomes assessed as compound turn over ratio relative to verapamil; type: ADME, Microsome
[5] = molecular target: Beta-2 adrenergic receptor (Cavia porcellus, UniProt Q8K4Z4); assay: Agonist activity at beta2 adrenergic receptor in guinea pig tracheal strip assessed as inhibition of electrically-induced bronchocontractile response; type: functional, tissue-based, Trachea
Beta-2 adrenergic receptor (Cavia porcellus, UniProt Q8K4Z4), sequence (Q8K4Z4 whole entry): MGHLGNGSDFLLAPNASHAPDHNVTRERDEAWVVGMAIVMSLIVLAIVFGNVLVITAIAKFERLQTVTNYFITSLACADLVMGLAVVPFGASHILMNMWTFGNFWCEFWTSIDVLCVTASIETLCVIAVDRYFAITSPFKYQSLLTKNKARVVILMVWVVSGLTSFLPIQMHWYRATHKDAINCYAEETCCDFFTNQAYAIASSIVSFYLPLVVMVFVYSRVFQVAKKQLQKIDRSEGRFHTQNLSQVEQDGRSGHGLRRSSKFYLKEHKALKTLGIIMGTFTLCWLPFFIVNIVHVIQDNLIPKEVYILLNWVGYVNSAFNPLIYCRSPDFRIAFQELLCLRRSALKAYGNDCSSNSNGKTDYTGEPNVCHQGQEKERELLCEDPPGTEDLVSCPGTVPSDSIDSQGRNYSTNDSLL

[6] = species: Cavia porcellus; assay: Bronchodilatory activity against electrically-stimulated contraction in guinea pig trachea assessed as onset time for bronchorelaxation activity; type: functional
How it was run: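 Isolated guinea pig trachea strips were superfused and contracted electrically. Agonist was perfused until maximal relaxation was reached. Onset was taken as the time for an EC50 concentration to reach 50% of maximal relaxant effect. Minimum n = 2.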

[7] = Lipophilicity, log D of the compound at pH 6.4; type: physicochemical; details: buffer
[8] = AUC in Han Wistar rat at 2 mg/kg, po; type: ADME, organism-based; set-up: dose 2 mg/kg, route oral; details: plasma
How it was run: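 Oral absorption in rat was measured as AUC using a deconjugated HPV model.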

[9] = tested on: Rattus norvegicus; assay: Liver blood flow in Han Wistar rat at 0.25 mg/kg, iv; type: ADME, organism-based; set-up: dose 0.25 mg/kg, route intravenous; details: in vivo
[10] = species: Cavia porcellus; assay: Bronchodilatory activity against histamine-induced bronchospasm in the guinea pig; type: functional
How it was run: (§1)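 In vivo guinea pig model with histamine-induced bronchospasm, measured in a plethysmograph chamber. Compound was given as a nebulised solution in dimethyl acetamide-saline vehicle. Potency is expressed as the EC90 nebuliser concentration.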

[11] = tested on: Cavia porcellus; assay: Bronchodilatory activity against histamine-induced bronchospasm in guinea pig assessed as time taken for 50% recovery of bronchospasm at EC90 administered via nebulizer; type: functional; how it was run: as §1
[12] = tested on: Cavia porcellus; assay: Bronchodilatory activity against histamine-induced bronchospasm in guinea pig assessed as time taken for 50% recovery of bronchospasm at 10 times EC90 administered via nebulizer; type: functional; how it was run: as §1
[13] = Plasma clearance in Han Wistar rat at 0.25 mg/kg, iv; type: ADME, organism-based; set-up: dose 0.25 mg/kg, route intravenous
How it was run: (§2)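 Pharmacokinetics were run in male Han Wistar rat and Beagle dog, dosed intravenously and orally. Plasma clearance, steady-state volume of distribution, half-life and oral bioavailability were derived from the plasma profiles. Rat plasma samples were deconjugated before analysis.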

[14] = Volume of distribution at steady state in Han Wistar rat at 0.25 mg/kg, iv; type: ADME, organism-based; set-up: dose 0.25 mg/kg, route intravenous; details: in vivo, read-out: Vdss; how it was run: as §2
[15] = Half life in Han Wistar rat at 0.25 mg/kg, iv; type: ADME, organism-based; set-up: dose 0.25 mg/kg, route intravenous; details: in vivo; how it was run: as §2
[16] = Oral bioavailability in Han Wistar rat at 2 mg/kg; type: ADME, organism-based; details: in vivo; how it was run: as §2
[17] = Half life in Beagle dog at 0.05 mg/kg, iv; details: in vivo
[18] = Oral bioavailability in Beagle dog at 0.25 mg/kg; details: in vivo
[19] = tested on: Canis familiaris; assay: Liver blood flow in Beagle dog at 0.05 mg/kg, iv; details: in vivo
[20] = Plasma clearance in Beagle dog at 0.05 mg/kg, iv
[21] = Volume of distribution at steady state in Beagle dog at 0.05 mg/kg, iv; details: in vivo, read-out: Vdss
[22] = Oral bioavailability in dog; type: ADME, organism-based, Canis lupus familiaris; details: in vivo; how it was run: as §2

Beta-2 adrenergic receptor (Homo sapiens, UniProt P07550), sequence (P07550 whole entry): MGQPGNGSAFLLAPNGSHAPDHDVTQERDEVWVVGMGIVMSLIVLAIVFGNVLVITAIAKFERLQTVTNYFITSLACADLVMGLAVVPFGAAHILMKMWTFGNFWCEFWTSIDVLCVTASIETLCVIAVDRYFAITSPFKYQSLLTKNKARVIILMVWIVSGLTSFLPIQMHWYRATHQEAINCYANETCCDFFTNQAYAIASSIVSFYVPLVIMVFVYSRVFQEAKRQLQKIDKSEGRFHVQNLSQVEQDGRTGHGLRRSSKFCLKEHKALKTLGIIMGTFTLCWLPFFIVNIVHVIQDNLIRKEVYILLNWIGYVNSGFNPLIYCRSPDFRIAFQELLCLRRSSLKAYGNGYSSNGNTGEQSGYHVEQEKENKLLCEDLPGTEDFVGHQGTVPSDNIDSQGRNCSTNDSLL

| Compound | EC50 [1] | EC50 [2] | EC50 [3] | fold change (FC) [4] | EC50 [5] | logD [7] | Time [6] | other results |
| --- | --- | --- | --- | --- | --- | --- | --- | --- |
| CC(=O)O.NC(=O)Nc1cccc(CCCCOCCCCCCNC[C@H](O)c2ccc(O)c(CO)c2)c1 | 0.794 nM | 63.1 nM | 7.94 nM | 0.97 | 2.51 nM | -0.28 | 13.5 min | – |
| CC(=O)O.CCNC(=O)Nc1cccc(CCCCOCCCCCCNC[C@H](O)c2ccc(O)c(CO)c2)c1 | 1 nM | 31.6 nM | 158 nM | 0.81 | 1.26 nM | 0.5 | 15 min | – |
| CC(=O)O.O=C(Nc1cccc(CCCCOCCCCCCNC[C@H](O)c2ccc(O)c(CO)c2)c1)NC1CCCCC1 | 1 nM | 7.94 nM | 2.51 nM | 2.18 | – | – | – | – |
| CC(=O)O.CCNC(=O)NCc1cccc(CCCCOCCCCCCNC[C@H](O)c2ccc(O)c(CO)c2)c1 | 0.631 nM | 31.6 nM | 31.6 nM | 0.72 | – | – | – | – |
| CC(=O)O.NC(=O)Nc1cc(CCCCOCCCCCCNC[C@H](O)c2ccc(O)c(CO)c2)cc(C(F)(F)F)c1 | 1 nM | 50.1 nM | 25.1 nM | 1.34 | – | – | – | – |
| OCc1cc(C(O)CNCCCCCCOCCCCc2ccccc2)ccc1O (configuration not stated) [SALMETEROL] | – | – | – | – | – | 1.06 | – | bioavailability [22]: 66%; Time [11]: 8 h |

Continued by falling EC50 [1], values first:

| EC50 [1] | EC50 [2] | EC50 [3] | fold change (FC) [4] | EC50 [5] | logD [7] | Compound | Time [6] | other results |
| --- | --- | --- | --- | --- | --- | --- | --- | --- |
| 0.501 nM | 31.6 nM | 12.6 nM | 1.37 | – | – | CC(=O)O.CCNC(=O)Nc1ccc(CCCCOCCCCCCNC[C@H](O)c2ccc(O)c(CO)c2)cc1 | – | – |
| 0.501 nM | 7.94 nM | 15.8 nM | 1.64 | – | – | CC(=O)O.NC(=O)NCc1cccc(CCCCOCCCCCCNC[C@H](O)c2ccc(O)c(CO)c2)c1 | – | – |
| 0.316 nM | 10 nM | 12.6 nM | – | – | – | O=C(CNC(=O)Nc1cccc(CCCCOCCCCCCNC[C@H](O)c2ccc(O)c(CO)c2)c1)NC1CCCC1 | – | – |
| 0.251 nM | 31.6 nM | 100 nM | – | 0.251 nM | -0.78 | NC(=O)CNC(=O)Nc1cccc(CCCCOCCCCCCNC[C@H](O)c2ccc(O)c(CO)c2)c1.O=CO | 9 min | – |
| 0.158 nM | 39.8 nM | 39.8 nM | 1.17 | 1.58 nM | 0.2 | CC(=O)O.Cc1cc(CCCCOCCCCCCNC[C@H](O)c2ccc(O)c(CO)c2)cc(NC(N)=O)c1 | 10 min | AUC [8]: 80.2 ng·h/mL; QH [9]: 100%; EC90 [10]: 10000 nM; Time [11]: 7 h; Time [12]: 18 h; clearance [13]: 83 mL/min/kg; Vd [14]: 2 L/kg; half-life [15]: 54 min; bioavailability [16]: < 5%; half-life [17]: 60 min; bioavailability [18]: 6%; QH [19]: < 67%; clearance [20]: 6 mL/min/kg; Vd [21]: 0.55 L/kg |
